What was measured:
Type in all cases: functional
Rattus norvegicus [1] = assay: Average turns of rat / 1st 15 min at intraperitoneal dosage of 1.0 mg/kg
Rattus norvegicus [2] = assay: (§1) Tested for lowering of serum prolactin level in reserpinized rat after i.p. administration at dosage of 0.05 mg/kg; settings: route intraperitoneal
Rattus norvegicus [3] = assay: Percentage of lesioned rats exhibiting contralateral turning after intraperitoneal dosage of 1.0 mg/kg
In short: (§2)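 Rats with unilateral 6-hydroxydopamine nigrostriatal lesions dosed i.p.; contralateral rotation scored as % of rats turning and average turns during first 15 min after turning began; 6-10 rats per group. Method of Ungerstedt and Arbuthnot.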

Rattus norvegicus [4] = assay: (§3) Control Serum prolactin level in reserpinized rat after i.p. administration at dosage of 0.05 mg/kg; settings: route intraperitoneal
Rattus norvegicus [5] = organism: Rattus norvegicus; assay: animal or person; settings: ip, route intraperitoneal
Rattus norvegicus [6] = assay: (§4) Dopaminergic activity causing prolactin inhibition in reserpinized rat after i.p. administration at dosage of 5.0 mg/kg; settings: ip, route intraperitoneal
Rattus norvegicus [7] = assay: (§5) Tested for average turns of rat / 1st 15 min at intraperitoneal dosage of 0.1 mg/kg; in short: as §2
Rattus norvegicus [8] = assay: (§6) Percentage of lesioned rats exhibiting contralateral turning after intraperitoneal dosage of 0.1 mg/kg; in short: as §2
Rattus norvegicus [9] = assay: Tested for lowering of serum prolactin level in reserpinized rat after i.p. administration at dosage of 0.5 mg/kg; settings: route intraperitoneal
Rattus norvegicus [10] = assay: Percentage of lesioned rats exhibiting contralateral turning after ip dosage of 1.0 mg/kg; settings: route intraperitoneal
In short: (§7)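 Rats with unilateral 6-hydroxydopamine nigrostriatal lesions dosed intraperitoneally; contralateral rotation scored as percentage of rats turning and average turns counted over first 15 min after turning began; 6-10 rats per group.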

Rattus norvegicus [11] = assay: (§8) Control Serum prolactin level in reserpinized rat after i.p. administration at dosage of 0.5 mg/kg; settings: route intraperitoneal
Rattus norvegicus [12] = assay: Dopaminergic activity causing prolactin inhibition in reserpinized rat after i.p. administration at dosage of 0.5 mg/kg; settings: ip, route intraperitoneal
Rattus norvegicus [13] = assay: Tested for average turns of rat / 1st 15 min at intraperitoneal dosage of 1.0 mg/kg; in short: as §7
Rattus norvegicus [14] = assay: as §8; settings: route intraperitoneal; remark: listed apart in the source
In short: (§9)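 Reserpinized male rats, intraperitoneal dosing; serum prolactin of vehicle control group reported in ng/mL as mean ± standard error, 10 rats per group, for comparison with treated group.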

Rattus norvegicus [15] = assay: Control Serum prolactin level in reserpinized rat after i.p. administration at dosage of 5 mg/kg; settings: route intraperitoneal; in short: as §9
Rattus norvegicus [16] = assay: as §4; settings: ip, route intraperitoneal; remark: listed apart in the source
In short: (§10)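 Serum prolactin measured in reserpinized male rats given drug intraperitoneally; control group serum level alongside treated level; percent inhibition derived from control versus treated means; mean ± standard error for 10 rats per group; significance level (p) reported versus control.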

Rattus norvegicus [17] = assay: as §5; in short: as §7; remark: listed apart in the source
Rattus norvegicus [18] = assay: Percentage of lesioned rats exhibiting contralateral turning after ip dosage of 0.1 mg/kg; settings: route intraperitoneal; in short: as §7
Rattus norvegicus [19] = assay: (§11) Dopaminergic activity causing prolactin inhibition in reserpinized rat after i.p. administration at dosage of 0.05 mg/kg; settings: ip, route intraperitoneal; in short: as §10
Rattus norvegicus [20] = assay: as §6; in short: as §7; remark: listed apart in the source
Rattus norvegicus [21] = assay: Tested for average turns of rat / 1st 15 min at intraperitoneal dosage of 0.05 mg/kg; in short: as §7
Rattus norvegicus [22] = assay: Tested for lowering of serum prolactin level in reserpinized rat after i.p. administration at dosage of 0.0005 mg/kg; settings: route intraperitoneal; in short: as §10
Rattus norvegicus [23] = assay: Tested for lowering of serum prolactin level in reserpinized rat after i.p. administration at dosage of 0.005 mg/kg; settings: route intraperitoneal; in short: as §10
Rattus norvegicus [24] = assay: Percentage of lesioned rats exhibiting contralateral turning after ip dosage of 0.05 mg/kg; settings: route intraperitoneal; in short: as §7
Rattus norvegicus [25] = assay: Control Serum prolactin level in reserpinized rat after i.p. administration at dosage of 0.0005 mg/kg; settings: route intraperitoneal; in short: as §10
Rattus norvegicus [26] = assay: Control Serum prolactin level in reserpinized rat after i.p. administration at dosage of 0.005 mg/kg; settings: route intraperitoneal; in short: as §10
Rattus norvegicus [27] = assay: Dopaminergic activity causing prolactin inhibition in reserpinized rat after i.p. administration at dosage of 0.0005 mg/kg; settings: ip, route intraperitoneal; in short: as §10
Rattus norvegicus [28] = assay: (§12) Dopaminergic activity causing prolactin inhibition in reserpinized rat after i.p. administration at dosage of 0.005 mg/kg; settings: ip, route intraperitoneal
In short: (§13)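 Male rats pretreated with reserpine; drug given i.p. and serum prolactin measured (ng/mL) in controls and treated groups; % inhibition relative to control; mean ± SE for 10 rats per group; significance level p reported. Method of Clemens et al.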

Rattus norvegicus [29] = assay: Tested for average turns of rat / 1st 15 min at intraperitoneal dosage of 0.02 mg/kg; in short: as §7
Rattus norvegicus [30] = assay: tested for average turns of rat / 1st 15 min at intraperitoneal dosage of 0.1 mg/kg; in short: as §7
Rattus norvegicus [31] = assay: Percentage of lesioned rats exhibiting contralateral turning after ip dosage of 0.02 mg/kg; settings: route intraperitoneal; in short: as §7
Rattus norvegicus [32] = assay: as §12; settings: ip, route intraperitoneal; in short: as §10; remark: listed apart in the source
Rattus norvegicus [33] = assay: as §11; settings: ip, route intraperitoneal; in short: as §13; remark: listed apart in the source
Rattus norvegicus [34] = assay: as §3; settings: route intraperitoneal; in short: as §13; remark: listed apart in the source
Rattus norvegicus [35] = assay: as §1; settings: route intraperitoneal; in short: as §10; remark: listed apart in the source
Rattus norvegicus [36] = assay: Percentage of lesioned rats exhibiting contralateral turning after intraperitoneal dosage of 0.05 mg/kg; in short: as §7

SMILES | Average turns (Rattus norvegicus [1]) | Exhibiting turning (Rattus norvegicus [3]) | Inhibition (Rattus norvegicus [4]) | inhibition in vivo at 0.05 mg/kg (Rattus norvegicus [5]) | inhibition in vivo at 5 mg/kg (Rattus norvegicus [6]) | Exhibiting turning (Rattus norvegicus [10]) | inhibition in vivo at 0.5 mg/kg (Rattus norvegicus [12]) | Average turns (Rattus norvegicus [17]) | further results
CN(C)C1CCc2n[nH]cc2C1.Cl.Cl (stereo not drawn) | 0 | 0% | 59.8 ng/mL | 32% | 69% |  |  |  | Inhibition (Rattus norvegicus [2]): 41 ng/mL
CCCN(CCC)C1CCc2c[nH]nc2C1 (stereo not drawn) | 114 | 100% |  | 31% |  |  |  |  | Average turns (Rattus norvegicus [7]): 0; Exhibiting turning (Rattus norvegicus [8]): 0%
CN1CCC[C@@H]2Cc3n[nH]cc3CC21.Cl.Cl (stereo partly drawn) | 0 |  | 31.7 ng/mL | 2% | 84% | 0% | 42% |  | Inhibition (Rattus norvegicus [2]): 31.1 ng/mL; Serum level (Rattus norvegicus [9]): 18.5 ng/mL; Concentration (Rattus norvegicus [11]): 31.7 ng/mL
CCCN(CCC)C1Cc2cccc3[nH]cc(c23)C1.O=C(O)C(=O)O (stereo not drawn) |  | 60% | 46.1 ng/mL | 0% | 95% |  | 59% |  | Average turns (Rattus norvegicus [7]): 73; Average turns (Rattus norvegicus [13]): 113; Control level (Rattus norvegicus [14]): 46.1 ng/mL; Exhibiting turning (Rattus norvegicus [8]): 40%; Inhibition (Rattus norvegicus [2]): 46.2 ng/mL; Serum level (Rattus norvegicus [9]): 18.9 ng/mL
O=C(O)/C=C\C(=O)O.c1[nH]cc2c1CC1NCCC[C@@H]1C2 (stereo partly drawn) | 0 |  |  |  |  | 0% |  |  | Inhibition (Rattus norvegicus [15]): 43.4 ng/mL; inhibition in vivo at 5 mg/kg (Rattus norvegicus [16]): 26%
NC1CCc2c[nH]cc2C1 (stereo not drawn) | 0 | 0% |  |  | 24% |  |  |  | 
C=CCN1CCC[C@@H]2Cc3n[nH]cc3CC21.Cl.Cl (stereo partly drawn) | 165 |  |  |  |  | 100% |  | 0 | Exhibiting turning (Rattus norvegicus [18]): 0%; inhibition in vivo at 0.05 mg/kg (Rattus norvegicus [19]): 31%
CN(C)C1Cc2cccc3[nH]cc(c23)C1.O=C(O)C(=O)O (stereo not drawn) |  | 75% | 36.4 ng/mL | 45% | 91% |  |  | 0 | Average turns (Rattus norvegicus [13]): 69; Inhibition (Rattus norvegicus [2]): 19.9 ng/mL; Exhibiting turning (Rattus norvegicus [20]): 0%
CCCN1CC(CO)C[C@@H]2Cc3c[nH]cc3CC21 (stereo partly drawn) | 109 | 100% |  | 17% |  |  |  | 8 | Exhibiting turning (Rattus norvegicus [20]): 67%
CCN(CC)C1CCc2c[nH]cc2C1.O=C(O)/C=C\C(=O)O (stereo not drawn) | 0 | 0% |  |  | 23% |  |  |  | 
CCCN1CC(CSC)C[C@@H]2Cc3n[nH]cc3CC21.Cl.Cl (stereo partly drawn) | 81 |  |  | 89% |  | 100% |  | 65 | Average turns (Rattus norvegicus [21]): 80; Inhibition (Rattus norvegicus [22]): 31.5 ng/mL; Inhibition (Rattus norvegicus [23]): 19.3 ng/mL; Exhibiting turning (Rattus norvegicus [24]): 67%; Exhibiting turning (Rattus norvegicus [18]): 50%; Inhibition (Rattus norvegicus [25]): 44.9 ng/mL; Inhibition (Rattus norvegicus [26]): 44.9 ng/mL; inhibition in vivo at 0.0005 mg/kg (Rattus norvegicus [27]): 30%; inhibition in vivo at 0.005 mg/kg (Rattus norvegicus [28]): 57%
CCCN(CCC)C1CCc2c[nH]cc2C1.O=C(O)/C=C\C(=O)O (stereo not drawn) | 52 | 40% | 59.8 ng/mL | 20% | 93% |  | 40% |  | Average turns (Rattus norvegicus [7]): 0; Exhibiting turning (Rattus norvegicus [8]): 0%; Inhibition (Rattus norvegicus [2]): 47.6 ng/mL; Serum level (Rattus norvegicus [9]): 36.1 ng/mL; Concentration (Rattus norvegicus [11]): 59.8 ng/mL
Cl.Cl.NC1CCc2n[nH]cc2C1 (stereo not drawn) | 0 | 0% |  |  | 14% |  |  |  | 
CCCN1CC(CSC)C[C@@H]2c3cccc4[nH]cc(c34)CC21.COS(=O)(=O)O (stereo partly drawn) | 93 |  |  | 95% |  | 100% |  |  | Average turns (Rattus norvegicus [29]): 0; Average turns (Rattus norvegicus [21]): 60; Average turns (Rattus norvegicus [30]): 81; Inhibition (Rattus norvegicus [22]): 15.5 ng/mL; Inhibition (Rattus norvegicus [23]): 3.5 ng/mL; Exhibiting turning (Rattus norvegicus [31]): 0%; Exhibiting turning (Rattus norvegicus [24]): 100%; Exhibiting turning (Rattus norvegicus [18]): 83%; Inhibition (Rattus norvegicus [25]): 37.7 ng/mL; Inhibition (Rattus norvegicus [26]): 37.7 ng/mL; inhibition in vivo at 0.0005 mg/kg (Rattus norvegicus [27]): 59%; inhibition in vivo at 0.005 mg/kg (Rattus norvegicus [32]): 91%
CCCN(CCC)C1CCc2n[nH]cc2C1.Cl.Cl (stereo not drawn) | 90 |  |  |  | 94% | 60% | 66% | 0 | Serum level (Rattus norvegicus [9]): 10.6 ng/mL; Exhibiting turning (Rattus norvegicus [18]): 0%; Concentration (Rattus norvegicus [11]): 31.2 ng/mL; inhibition in vivo at 0.05 mg/kg (Rattus norvegicus [33]): 1%; Control (Rattus norvegicus [34]): 31.2 ng/mL; Treatment (Rattus norvegicus [35]): 30.8 ng/mL
CN1CCC[C@@H]2Cc3c[nH]cc3CC21.O=C(O)/C=C\C(=O)O (stereo partly drawn) | 19 | 33% |  |  | 90% |  | 18% |  | Serum level (Rattus norvegicus [9]): 30.9 ng/mL; Concentration (Rattus norvegicus [11]): 37.7 ng/mL
CCCN1CCC[C@@H]2Cc3n[nH]cc3CC21.Cl.Cl (stereo partly drawn) | 85 |  |  | 61% | 91% | 100% | 76% | 67 | Average turns (Rattus norvegicus [21]): 6; Exhibiting turning (Rattus norvegicus [24]): 67%; Exhibiting turning (Rattus norvegicus [18]): 75%
CCCN1CCC[C@@H]2Cc3c[nH]cc3CC21.O=C(O)/C=C\C(=O)O (stereo partly drawn) | 169 | 100% | 49.5 ng/mL | 36% | 95% |  |  | 64 | Average turns (Rattus norvegicus [21]): 49; Inhibition (Rattus norvegicus [23]): 37.6 ng/mL; Exhibiting turning (Rattus norvegicus [20]): 50%; Inhibition (Rattus norvegicus [26]): 49.5 ng/mL; inhibition in vivo at 0.005 mg/kg (Rattus norvegicus [32]): 24%; Treatment (Rattus norvegicus [35]): 31.6 ng/mL; Exhibiting turning (Rattus norvegicus [36]): 33%
Cl.Cl.c1[nH]nc2c1CC1NCCC[C@@H]1C2 (stereo partly drawn) | 0 |  |  |  | 20% | 0% |  |  | 

— ChEMBL document CHEMBL1121430, “Bicyclic and tricyclic ergoline partial structures. Rigid 3-(2-aminoethyl)pyrroles and 3- and 4-(2-aminoethyl)pyrazoles as dopamine agonists” (1980)
